Published values gathered from unrelated publications.
Each line is one published result; the experiments were not run side by side.
Target: Fibroblast growth factor receptor 1 (FGFR1, Homo sapiens, UniProt P11362)

SMILES	observed	method	concentration	remaining binding
O=C(NCCCN1CCOCC1)c1ccc(Nc2nccc(-c3cc4ccccc4s3)n2)cc1	binding	competition with immobilised ligand	1 µM	88%
O=C1CCc2cc(Nc3cc(OC4CCOCC4)c([N+](=O)[O-])cc3Cl)ccc2N1	cell-free assay	competition with immobilised ligand	1 µM	93%
O=C(c1ccc(Nc2nccc(-c3cc4ccccc4s3)n2)cc1)N1CCC(N2CCCC2)CC1	binding	competition with immobilised ligand	1 µM	88%
COc1ccnn2ncc(-c3ccnc(N(C)C)n3)c12	binding	–	1 µM	86%
CN(C)c1ncnc(-c2ccc3nc(Nc4cc(CN5CCN(C(=O)CC(F)(F)F)CC5)ccn4)[nH]c3c2)c1Cl	cell-free assay	competition with immobilised ligand	1 µM	100%
CN(C)c1nccc(-c2cnn3ncccc23)n1	binding	–	1 µM	100%
C[C@@H]1CN(c2cc(-c3nn(C)c4ccc(OC5(C)CC5)cc34)ncn2)C[C@H](C)O1	cell-free assay	competition with immobilised ligand	1 µM	100%
CN(C)c1ncc(F)c(-c2cnn3ncccc23)n1	binding	–	1 µM	100%
O=C(Nc1c[nH]nc1C(=O)NC1CCNCC1)c1cc(F)cc(F)c1	binding	competition with immobilised ligand	1 µM	100%
Cc1nc(C2CCN(C(=O)c3ccc(OC(F)(F)F)cc3N)CC2)c2ncc(N3CCN(C)CC3)cc2n1	cell-free assay	competition with immobilised ligand	1 µM	100%
N[C@H]1CCN(c2nccc(-c3cnn4ncccc34)n2)C1	binding	–	1 µM	100%
CNC(=O)[C@@H]1CC[C@@H](n2c(-c3ccc4cnccc4c3)nc3ccc(C(=O)NCc4cccc(C(N)=O)c4)cc32)C1	binding	competition with immobilised ligand	1 µM	90%
FC(F)(F)Oc1cccc(-c2cnc3ccc(-c4ccncc4)nn23)c1	cell-free assay	competition with immobilised ligand	5 µM	72%
C[C@H]1CCN(c2nccc(-c3cnn4ncccc34)n2)C1	binding	–	1 µM	100%
CN(C)C(=O)Cn1cc(-c2nc([C@@](C)(c3ccc(-c4cnc(N)nc4)cc3)C3CC3)no2)cn1	cell-free assay	competition with immobilised ligand	1 µM	95%
O=C(c1ccc(Nc2ncc(Cl)c(-c3ccc(Cl)s3)n2)cc1)N1CCC(N2CCCC2)CC1	binding	competition with immobilised ligand	1 µM	12%
COc1cnc(Nc2cccc(S(N)(=O)=O)c2)nc1N1CCN(c2ccccc2)C(=O)C1	binding	competition with immobilised ligand	1 µM	83%
C[C@H](NC(=O)c1cnc2n1[C@](C)(Cc1ccc(C#N)cc1)C(=O)N2c1cc(Cl)c(F)c(Cl)c1)C(=O)NC1(c2ccccn2)CC1	cell-free assay	competition with immobilised ligand	1 µM	100%
Cc1cnn2ncc(-c3ccnc(N(C)C)n3)c2c1	binding	–	1 µM	100%
CS(=O)(=O)NCC[C@H](NC(=O)c1cncc2c1cnn2-c1ccc(F)cc1)c1ccnc(S(C)(=O)=O)c1	cell-free assay	competition with immobilised ligand	1 µM	87%
COc1ncc2cc3ccccc3nc2c1C#N	cell-free assay	competition with immobilised ligand	5 µM	73%
c1cncc(-c2cccc(Nc3nccc(NC4CCCCC4)n3)c2)c1	binding	competition with immobilised ligand	10 µM	14%
